{"data": "Experimental data gathered from unrelated publications", "note": "Each line is one published result; the experiments were not run side by side."}
{"SMILES": "COc1cc(NC(=O)Cc2c[nH]c3ccccc23)ccc1C", "assay": "ABTS scavenging", "quantity": "IC50", "result": "1110 nM"}
{"SMILES": "COc1ccccc1-c1n[nH]c2nc(N[C@H]3CC[C@H](NS(=O)(=O)CCCOCCOCCNC(=O)OC(C)(C)C)CC3)ncc12", "tested on": "Leishmania donovani", "assay": "parasite growth", "system": "THP-1", "conditions": "intracellular, amastigote", "quantity": "EC50", "result": "5.24 µM"}
{"SMILES": "COc1ccc(OC)c(NC(=O)Cc2c[nH]c3ccccc23)c1", "assay": "ABTS scavenging", "quantity": "IC50", "result": "1430 nM"}
{"SMILES": "Clc1ccccc1C(c1ccccc1)(c1ccccc1)n1ccnc1", "tested on": "Mucor", "assay": "microbial growth, disc diffusion", "conditions": "20000 µg/mL", "quantity": "inhibition zone", "result": "22 mm"}
{"SMILES": "O=C(Cc1c[nH]c2ccccc12)Nc1cccc(Br)c1", "assay": "ABTS scavenging", "quantity": "IC50", "result": "1140 nM"}
{"SMILES": "O=C(CN1C(=O)/C(=C/c2cccs2)SC1=S)Nc1ccccc1", "tested on": "A549", "assay": "cell growth or viability, MTT", "conditions": "10 µM", "quantity": "inhibition", "result": "23.5%"}
{"SMILES": "CC1(C)S[C@@H]2[C@H](NC(=O)[C@H](N)c3ccccc3)C(=O)N2[C@H]1C(=O)O", "tested on": "Moraxella catarrhalis", "assay": "microbial growth, broth dilution", "system": "ATCC25238", "quantity": "MIC", "result": "< 0.25 µg/mL"}
{"SMILES": "COc1ccc(-c2ccc(-c3ccc(C(=N)N)nc3)s2)cc1", "tested on": "OVCAR-4", "assay": "cell growth or viability, SRB", "quantity": "GI50", "result": "1790 nM"}
{"SMILES": "O=C(CN1C(=O)/C(=C/c2ccccc2Cl)SC1=S)Nc1ccccc1", "tested on": "PC-3", "assay": "cell growth or viability, MTT", "conditions": "10 µM", "quantity": "inhibition", "result": "22.6%"}
{"SMILES": "COc1cc(Nc2nccc(-c3cnn4nc(OC)ccc34)n2)cc(C(F)(F)F)c1", "tested on": "Ishikawa", "assay": "cell growth or viability, ATP luminescence", "quantity": "IC50", "result": "450 nM"}
{"SMILES": "O=C(CN1C(=O)/C(=C/c2ccc[nH]2)SC1=S)Nc1ccccc1", "tested on": "A549", "assay": "cell growth or viability, MTT", "conditions": "10 µM", "quantity": "inhibition", "result": "21.4%"}
{"SMILES": "CC(C)C[C@H](NC(=O)[C@H](Cc1ccccc1)NC(=O)c1cnccn1)B(O)O", "tested on": "NCI-H1048", "assay": "cell growth or viability, ATP luminescence", "quantity": "IC50", "result": "17 nM"}
